Source: PubChem
WT yeast gro inh = growth inhibition of WT yeast, mitochondrial fusion screen; AID 1362; 2.1% of 190,000 active; inhibition, % at 10 µM; mitochondrial fusion phenotypic screen, WT strain; in the data active means inhibition above about 58%; tested in S. cerevisiae
Efflux pump inh = blocks antifungal efflux pumps in multiplex yeast assay | S. cerevisiae Candida pump triplex, Nile Red efflux | inhibition, % at 10 µM | 0.44% of 330,000 active | AID 485275;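 active means plate passing quality check with inhibition over a set limit, or well fluorescence over plate mean plus 4 SD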;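 further: Nile Red retained in pooled yeast measured as flow cytometry median fluorescence; higher means more Nile Red kept so more efflux inhibition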
Beta apoptosis = blocks beta cell apoptosis; INS-1E cytokine-induced death, ATP luminescence, 48 h; percent of positive-control rescue, neutral wells zero; protection from apoptosis, % (concentration not given with the values); 0.8% of 300,000 active;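 active means Every replicate reaches about 75%, or at least half do and their mean reaches it too, limit read from the data; inconclusive means At least half of replicates reach the limit but their mean does not; inactive means Under half of replicates reach the limit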;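 further: higher means more ATP so stronger rescue from cytokine killing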
SUMO Mot1 rescue = blocks SUMOylation pathway, rescuing yeast Mot1-301 growth; S. cerevisiae Mot1-301 growth rescue, ATP luminescence, 38.5C; percent above DMSO median, 100 means doubled; growth rescue, % at 18.8 µM; 1% of 320,000 active; AID 2716;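 active means every valid replicate shows activation above 250% relative to neutral control wells; inactive means the rest, any valid replicate at or below 250%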
CSC inhib = cancer stem cell inhibition; inhibition, % at 7.5 µM; 1.1% of 300,000 active; AID 2717; cancer stem cell-like cells viability, luminescence; in the data active means inhibition above about 75%; inconclusive means no clear call, values can overlap the other calls; tested in HMLE shEcad cells
T cruzi inh = blocks replication of Trypanosoma cruzi; T. cruzi beta-gal in NIH3T3, luminescence, 90 h; inhibition, % (no concentration beside the values); 1.4% of 300,000 active; AID 1885;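 active means mean inhibition across valid replicates above about 55%, limit read from the data; inconclusive means mean below that limit but half or more replicates reach it; inactive means mean below it, under half of replicates reach it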;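 further: signal also drops with host cell toxicity which is not excluded here; higher percent means less beta-gal luminescence so fewer parasites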
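Test system: β-gal T. cruzi (Tulahuen C4) inside NIH/3T3 cells / Quantity: 5,000 cells/well / Measured by: luminescence from GalScreen with 0.05% NP40, read after 60 min / Medium: DMEM plus 2% FBS / Measure: parasite load inhibition, % / Reagent: Tulahuen C4 trypomastigotes, 5000/well / Schedule: co-culture of at least 90 h after 3 h attachment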
Yeast Mot1 SUMO = yeast SUMO pathway inhibition in dose response; shares compounds with SUMO Mot1 rescue; S. cerevisiae Mot1-301 galactose growth, ATP luminescence, 24 h; -100 = growth of slx-deleted rescue strain; growth activity, percent, % at 42 µM; 2,300 tested, under 10 active; AID 493004;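 active means Signal drops as the depositor expects, and the fitted half-maximal dose is no more than ten times the top valid tested dose; inconclusive means Poor fit, or a flat curve whose signal drops by 30% to 70%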;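 further: more negative values mean stronger growth rescue toward the control strain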
Large screens that a line does not name were inactive (follow-up assays come after a bar, where shown). Hits are enriched below; roughly 4.8% of the tested compounds scored in any of these assays.

CCN(CC)C(=O)C1CCN(Cc2ccc(OCc3ccccc3)c(OC)c2)CC1	none (no result: WT yeast gro inh)
C(=N\Nc1nc2ccccc2[nH]1)/c1ccccc1	none
CNC(=O)Nc1cc(NC(=O)NC)cc(C(F)(F)F)c1	SUMO Mot1 rescue 586 (no result: WT yeast gro inh) | Yeast Mot1 SUMO inactive
COC(=O)c1ccccc1SC(CC(=O)c1ccccc1)c1ccc(F)cc1 (stereo not given)	SUMO Mot1 rescue 461 (no result: WT yeast gro inh) | Yeast Mot1 SUMO inactive
O=c1c2c(n3nnnc3n1Cc1ccccc1)-c1ccccc1CC21CCCC1	none
S=C1NC2=C(CCC/C2=C\c2ccccc2)C(c2ccccc2)N1 (stereo not given)	none
COc1ccc(OC)c(NC(=O)c2cccc(NC(=O)c3ccccc3)c2)c1	none (no result: WT yeast gro inh, Beta apoptosis)
CCn1c(SCc2nc3ccccc3s2)nnc1-c1ccccc1	SUMO Mot1 rescue 371 (no result: CSC inhib) | Yeast Mot1 SUMO inactive
O=C(O)c1ccccc1C(=O)Nc1cccc([N+](=O)[O-])c1	none (no result: WT yeast gro inh, Beta apoptosis)
Cc1ccccc1Cn1c(Cc2ccccc2)nc2ccccc21	WT yeast gro inh 77
O=C(O)CN(c1ccccn1)S(=O)(=O)c1ccc(Cl)cc1	SUMO Mot1 rescue 589 (no result: CSC inhib) | Yeast Mot1 SUMO inactive
N=c1c(C(=O)NCc2ccccc2)cc2c(=O)n3ccccc3nc2n1CCCN1CCOCC1	none (no result: WT yeast gro inh, CSC inhib, T cruzi inh)
Cc1ccccc1-n1c(-c2cccnc2)n[nH]c1=S	SUMO Mot1 rescue active | Yeast Mot1 SUMO inactive
CC(C)(C)NC(=O)C1Cc2ccccc2CN1S(=O)(=O)c1ccc(F)cc1 (stereo not given)	SUMO Mot1 rescue 584 | Yeast Mot1 SUMO inactive
O=C(C1=C[C@H](C2CC2)C[C@H](OCCCCO)O1)N1CCN(Cc2ccc3c(c2)OCO3)CC1	none
Cc1ccc(S(=O)(=O)NCC(=O)OCC(=O)c2ccc(Br)s2)cc1	SUMO Mot1 rescue 747 | Yeast Mot1 SUMO inactive
Cc1cc(/C=N/NC(=O)c2ccsc2)c(C)n1-c1cnccn1	SUMO Mot1 rescue 555 (no result: CSC inhib) | Yeast Mot1 SUMO inactive
O=C(COC(=O)CCCC1=NS(=O)(=O)c2ccccc2N1)Nc1ccccc1	none (no result: WT yeast gro inh)
COC(=O)c1cc(CNC(=O)CCCSc2ccccc2)ccc1OC	none (no result: WT yeast gro inh, Efflux pump inh, Beta apoptosis, SUMO Mot1 rescue, CSC inhib)
COc1ccc(Sc2nnc(Cc3ccccc3)c3ccccc23)cc1	none
Cc1ccc(C(=O)NCc2ccc(Cl)cc2)cc1S(=O)(=O)N1CCCCC1	none (no result: WT yeast gro inh, CSC inhib, T cruzi inh)
Cc1cc(C)cc(NC(=O)c2c(C)nc3ccccn23)c1	none
O=C(COc1ccc2c(c1)OCO2)Nc1ccc(Cl)cn1	none (no result: WT yeast gro inh)
Cc1ccc(SCC(=O)O/N=C(\N)c2cccc([N+](=O)[O-])c2)cc1	WT yeast gro inh 59, SUMO Mot1 rescue active | Yeast Mot1 SUMO inactive
O=C(Nc1ccccc1C(=O)O)c1ccc(CN2C(=O)c3ccccc3C2=O)cc1	none (no result: WT yeast gro inh)
Cc1cc(C(F)(F)F)nc(SCC(=O)Nc2cc(C)on2)n1	SUMO Mot1 rescue active | Yeast Mot1 SUMO inactive
Cc1ccc(S(=O)(=O)N2c3ccc(S(N)(=O)=O)cc3CC2C)cc1 (stereo not given)	SUMO Mot1 rescue active | Yeast Mot1 SUMO inactive
CC(=O)c1ccc(S(=O)(=O)NC2CC(=O)N(c3ccc(Cl)cc3)C2)cc1 (stereo not given)	none (no result: WT yeast gro inh)
CCOc1cccc(N(C(=O)CNC(=O)c2ccco2)C(C(=O)NCC2CCCO2)c2ccccc2)c1 (stereo not given)	none (no result: WT yeast gro inh)
CCCCNC(=O)C1C2C=CC3(CN(Cc4ccc(C)cc4)C(=O)C13)O2 (stereo not given)	SUMO Mot1 rescue 859 | Yeast Mot1 SUMO inactive
CCN(CCN(C)C)C(=O)C1CCN(S(=O)(=O)c2c(C)noc2/C=C/c2ccccc2F)CC1	none (no result: WT yeast gro inh)
O=C1Nc2ccc(F)cc2C12Nc1ccccc1-c1nnc(SCc3ccccc3)nc1O2 (stereo not given)	none
N/C(=N\N=C\c1cccs1)SC1CC(=O)N(c2ccc(Br)cc2)C1=O (stereo not given)	none (no result: Beta apoptosis)
COCCn1c(=O)[nH]c(=O)c2cc(C(=O)c3cc(Cl)ccc3O)cnc21	WT yeast gro inh 63, SUMO Mot1 rescue 838 | Yeast Mot1 SUMO inactive
O=C(Cc1cccs1)Nc1nnc(-c2ccncc2)s1	SUMO Mot1 rescue active | Yeast Mot1 SUMO inactive
CCOC(=O)c1sc(NC(=O)C(CC)OC(=O)c2ccco2)nc1C (stereo not given)	SUMO Mot1 rescue 889 (no result: WT yeast gro inh) | Yeast Mot1 SUMO inactive
Brc1ccc(-c2cn3cccnc3n2)cc1	SUMO Mot1 rescue 662 (no result: T cruzi inh) | Yeast Mot1 SUMO inactive
COc1ccc(C(=O)NNC(=O)C23CC4CC(CC(C4)C2)C3)cc1OC	none (no result: WT yeast gro inh, T cruzi inh)
CCOC(=O)C1CCN(CC(O)COCc2ccccc2)CC1 (stereo not given)	SUMO Mot1 rescue 554 (no result: WT yeast gro inh) | Yeast Mot1 SUMO inactive
CCOC(=O)CSc1nc2sc(C)c(C)c2c(=O)[nH]1	none (no result: CSC inhib)
O=C1C2C3C=CC(C3=C(c3ccccc3)c3ccccc3)C2C(=O)N1Cc1ccccc1 (stereo not given)	none
Cc1ccc(SCCC(=O)Nc2ccc(OCc3ccccc3)cc2)cc1	SUMO Mot1 rescue 968 | Yeast Mot1 SUMO inactive
Cc1cc(C)n(CCC(=O)N/N=C/c2ccc(O)cc2)n1	none
CN(C1CCCCC1)S(=O)(=O)Cc1ccccc1	none
CC(=O)C[C@@H](O)CC(=O)[C@@H]1OC(=O)CCCCCc2ccccc21	none (no result: WT yeast gro inh, Beta apoptosis, SUMO Mot1 rescue, CSC inhib, T cruzi inh)
COc1cc(C(C2=C(O)CC(C)(C)CC2=O)C2C(=O)CC(C)(C)CC2=O)cc(OC)c1OC (stereo not given)	SUMO Mot1 rescue 658 (no result: Beta apoptosis) | Yeast Mot1 SUMO inactive
COCC(C)NC(=O)c1cc(-c2cccc(OC)c2)on1 (stereo not given)	WT yeast gro inh 96.8
Cc1ccc(S(=O)(=O)Nc2c(NC3CCCCC3)c3ccccc3oc2=O)c(C)c1	none (no result: WT yeast gro inh)
CC1CCCC(C)N1C(=O)CSc1nnnn1-c1cccc2c1CCCC2 (stereo not given)	SUMO Mot1 rescue 414 | Yeast Mot1 SUMO inactive
CCCCc1ccc(NC(=S)NCCN2CCOCC2)cc1	SUMO Mot1 rescue 731
CN(C)C(CNC(=O)c1cc(S(=O)(=O)N(C)c2ccccc2)ccc1Cl)c1cccs1 (stereo not given)	none
O=C(Nc1cc(S(=O)(=O)N2CCCCC2)ccc1O)c1ccccc1NS(=O)(=O)c1ccc(F)cc1	none
Cc1cc(Cl)cc(C)c1OCC(=O)NC1CCCCCC1	none (no result: WT yeast gro inh, T cruzi inh)
Cc1ccc(N/C=C(\C2OC(=O)c3ccccc32)[N+](=O)[O-])c(C)c1 (stereo not given)	none (no result: CSC inhib)
COc1ccc(CCNC(=O)CN2C(=O)NC3(CCCCC3C)C2=O)cc1 (stereo not given)	none (no result: WT yeast gro inh, T cruzi inh)
Cc1cccc(C)c1NS(=O)(=O)c1ccc(OCCNS(C)(=O)=O)cc1	SUMO Mot1 rescue 655 | Yeast Mot1 SUMO inactive
Cc1ccc(NC(=O)CN(C)C(=O)c2cc(C)on2)cc1	none (no result: WT yeast gro inh, T cruzi inh)
CN(C)C(=O)c1c2c(nc3ccccc13)CCCC2	SUMO Mot1 rescue active | Yeast Mot1 SUMO inactive
CCOc1ccc(C(=O)NNC2CC(=O)N(CCc3ccccc3)C2=O)cc1OC (stereo not given)	SUMO Mot1 rescue 737 | Yeast Mot1 SUMO inactive
Cc1nc2ccc(C(=O)Nc3cccc([N+](=O)[O-])c3)cc2s1	none
O=C(CSc1nc2ncccc2[nH]1)NC1CCCCC1	SUMO Mot1 rescue 929 (no result: WT yeast gro inh) | Yeast Mot1 SUMO inactive
